# Experimental data reported in ChEMBL document CHEMBL1122026, “Antiestrogenic properties of substituted benz[a]anthracene-3,9-diols” (1982).
# Experiments:
# Rattus norvegicus [1] = organism: Rattus norvegicus; experiment: Antiestrogenic potency was measured by inhibition of estrus in ovariectomized rats treated with 17-beta-estradiol at a dose of 5 mg; assay type: functional
# Method in brief: (§1)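 Ovariectomized rats were given 17β-estradiol together with the test compound. Vaginal smears were taken 32 h later; rats with cornified epithelial cells in the smear were scored as in estrus. The 32 h time point was chosen from smears taken at 0, 8, 24, 32, 48, 56 and 72 h. Read-out: percentage of rats in estrus, and its inhibition.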
# Rattus norvegicus [2] = organism: Rattus norvegicus; experiment: Affinity constant was measured by inhibition of estrus in ovariectomized rats treated with 17-beta-estradiol at a dose of 5 mg; assay type: functional, organism-based
# Rattus norvegicus [3] = organism: Rattus norvegicus; experiment: Antiestrogenic potency was measured by inhibition of estrus in ovariectomized rats treated with 17-beta-estradiol at a dose of 0.5 mg; assay type: functional; method in brief: as §1
# Rattus norvegicus [4] = organism: Rattus norvegicus; experiment: Affinity constant was measured by inhibition of estrus in ovariectomized rats treated with 17-beta-estradiol; assay type: functional, organism-based
Compound,Inhibition (Rattus norvegicus [1]) [%],Ka (Rattus norvegicus [2]) [M⁻¹],Inhibition (Rattus norvegicus [3]) [%],Ka (Rattus norvegicus [4]) [M⁻¹]
CC(=O)Oc1ccc2c(ccc3c(C)c4cc(OC(C)=O)ccc4c(C)c32)c1,67,,,
Cc1c2ccc(O)cc2cc2ccc3cc(O)ccc3c12,44,4.3e+07,,
Cc1c2cc(O)ccc2cc2c1ccc1cc(O)ccc12,22,1.8e+09,,
Oc1ccc2cc3c(ccc4cc(O)ccc43)cc2c1,12,3e+07,,
Cc1c2cc(O)ccc2c(C)c2c1ccc1cc(O)ccc12,74,1.7e+08,44,
C[C@]12CC[C@@H]3c4ccc(O)cc4CC[C@H]3[C@@H]1C[C@@H](O)[C@@H]2O,,,,7e+09
COc1ccc2c(c1)CCC(c1ccccc1)=C2c1ccc(OCCN2CCCC2)cc1 [NAFOXIDINE],,,44,
